Reference: ChEMBL document CHEMBL1156395, “Cytotoxic polyacetylenic alcohols from the marine sponge Petrosia species” (2001)
≈ marks a conversion by molar mass, not a printed value.

Experiments:
[1] = tested on: A549; test: Cytotoxicity against human A549 cells; format: functional; conditions: read-out: ED50 (the source's name)
[2] = tested on: SK-OV-3; test: Cytotoxicity against human SKOV3 cells; format: functional; conditions: read-out: ED50 (the source's name)
[3] = tested on: SK-MEL-2; test: Cytotoxicity against human SK-MEL-2 cells; format: functional; conditions: read-out: ED50 (the source's name)
[4] = tested on: XF498; test: Cytotoxicity against human XF498 cells; format: functional; conditions: read-out: ED50 (the source's name)
[5] = tested on: HCT-15; test: Cytotoxicity against human HCT15 cells; format: functional; conditions: read-out: ED50 (the source's name)
[6] = tested on: Nucleic Acid; test: Inhibition of SV40 DNA replication at 20 uM; format: nucleic-acid assay; conditions: Betapolyomavirus macacae
Summary of the method: (§1)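 Cell-free SV40 origin (pUC) plasmid replication in 40 mM creatine phosphate-di-Tris pH 7.7 with creatine kinase, 7 mM MgCl2, 0.5 mM DTT, 4 mM ATP, 200 µM UTP/GTP/CTP, 100 µM dATP/dGTP/dCTP, 25 µM [3H]dTTP, 0.6 µg SV40 T-Ag and replication proteins. Incubation 90 min at 37 °C; acid-insoluble radioactivity counted. Products checked with [α-32P]dATP on agarose gel.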

[7] = tested on: Nucleic Acid; test: Inhibition of SV40 DNA replication at 40 uM; format: nucleic-acid assay; conditions: Betapolyomavirus macacae; summary of the method: as §1

Row | inhibition [6] | inhibition [7] | Compound | EC50 [1] | EC50 [2] | EC50 [3] | EC50 [4] | EC50 [5]
1 | 21% | 38% | C#C/C=C\CCCCCCCCCCCCCCCC/C=C\CCCC/C=C\CCCCC#C[C@@H](O)C#CCCCCCC/C=C/[C@H](O)C#C | 5.2 µg/mL (≈ 7.61 µM) | 5.1 µg/mL (≈ 7.47 µM) | 1.6 µg/mL (≈ 2.34 µM) | 5.8 µg/mL (≈ 8.49 µM) | 3.9 µg/mL (≈ 5.71 µM)
2 | 16% | 48% | C#CCCCCCCCCCCCCCCCCC/C=C\CCCC/C=C\CCCCC#C[C@@H](O)C#CCCCCCCCC[C@@H](O)C#C [PETROTETRAYNDIOL F] | 3.7 µg/mL (≈ 5.5 µM) | 3.8 µg/mL (≈ 5.65 µM) | 1.1 µg/mL (≈ 1.63 µM) | 4.3 µg/mL (≈ 6.39 µM) | 3.4 µg/mL (≈ 5.05 µM)
3 | 9% | 36% | C#C/C=C\CCCCCCCCCCCCCC/C=C\CCCCC(O)/C=C/CCCC#C[C@H](O)C#CCCCCCC/C=C/[C@H](O)C#C (stereo not given in full) | 10 µg/mL (≈ 14.9 µM) | 1.8 µg/mL (≈ 2.68 µM) | 1.3 µg/mL (≈ 1.94 µM) | 4.7 µg/mL (≈ 7 µM) | 4 µg/mL (≈ 5.96 µM)

More lines, now with the values behind:

Row | Compound | inhibition [6] | inhibition [7] | EC50 [1] | EC50 [2] | EC50 [3] | EC50 [4] | EC50 [5]
4 | C#C/C=C\CCCCCCCCCCCCCCC(O)/C=C/CCC/C=C\CCCCC#C[C@H](O)C#CCCCCCC/C=C/[C@H](O)C#C (stereo not given in full) | 8% | 55% | 4 µg/mL (≈ 5.96 µM) | 1.2 µg/mL (≈ 1.79 µM) | 0.5 µg/mL (≈ 0.745 µM) | 3.5 µg/mL (≈ 5.22 µM) | 1.4 µg/mL (≈ 2.09 µM)
5 | C#C/C=C\CCCCCCCCCCCCC/C=C/C(O)CCCC/C=C\CCCCC#C[C@H](O)C#CCCCCCC/C=C/[C@H](O)C#C (stereo not given in full) | 8% | 55% | 4 µg/mL (≈ 5.96 µM) | 1.2 µg/mL (≈ 1.79 µM) | 0.5 µg/mL (≈ 0.745 µM) | 3.5 µg/mL (≈ 5.22 µM) | 1.4 µg/mL (≈ 2.09 µM)
